Experimental data as given in ChEMBL document CHEMBL3397044, “Discovery and in vitro and in vivo profiles of N-ethyl-N-[2-[3-(5-fluoro-2-pyridinyl)-1H-pyrazol-1-yl]ethyl]-2-(2H-1,2,3-triazol-2-yl)-benzamide as a novel class of dual orexin receptor antagonist” (Bioorg Med Chem, 2015).
Values after ≈ are worked out from the molar mass of the structure shown. Active and inactive are the calls of the source. The calls are words filed in the database; no cut-off is given here.

Tests used:
[1] = Drug metabolism in human liver microsomes at 5 uM after 15 mins; type: ADME; conditions: read-out: Drug metabolism
Summary of the method: (§1)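 Liver microsomes at 1 mg protein/mL with 5 µM compound, incubated 15 min. Value reported as percentage of compound metabolized.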

[2] = Tmax in Sprague-Dawley rat at 30 mg/kg, po; type: ADME, organism-based; design: dose 30 mg/kg, route oral; conditions: in vivo
[3] = Oral bioavailability in Sprague-Dawley rat at 30 mg/kg; type: ADME, organism-based; conditions: in vivo
[4] = Clearance in Sprague-Dawley rat at 2 mg/kg, iv; type: ADME, organism-based; design: dose 2 mg/kg, route intravenous; conditions: in vivo
Summary of the method: (§2)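 Fasted male Sprague–Dawley rats (n = 3) given 2 mg/kg iv. Vd and CL taken from the iv profile. T1/2 calculated as ln2·Vd/CL.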

[5] = Drug metabolism in dog liver microsomes at 5 uM after 15 mins; type: ADME, Canis lupus familiaris; conditions: read-out: Drug metabolism; summary of the method: as §1
[6] = Ratio of drug level in CSF to plasma in Sprague-Dawley rat at 30 mg/kg, ip; type: ADME, organism-based; design: dose 30 mg/kg, route intraperitoneal
Summary of the method: (§3)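 Male rats dosed ip at 30 mg/kg. Drug concentrations measured in brain, CSF and plasma, and reported as brain/plasma and CSF/plasma ratios.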

[7] = Ratio of drug level in brain to plasma in Sprague-Dawley rat at 30 mg/kg, ip; type: ADME, organism-based; design: dose 30 mg/kg, route intraperitoneal; conditions: read-out: BPR; summary of the method: as §3
[8] = Volume of distribution in Sprague-Dawley rat at 2 mg/kg, iv; type: ADME, organism-based; design: dose 2 mg/kg, route intravenous; conditions: in vivo; summary of the method: as §2
[9] = Clearance in dog at 0.5 mg/kg, iv; type: ADME, organism-based, Canis lupus familiaris; design: dose 0.5 mg/kg, route intravenous; conditions: in vivo
Summary of the method: (§4)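 Male dogs given 0.5 mg/kg iv (n = 3). Vd and CL derived from the iv profile. T1/2 = ln2·Vd/CL.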

[10] = Tmax in dog at 3 mg/kg, po; type: ADME, organism-based, Canis lupus familiaris; design: dose 3 mg/kg, route oral; conditions: in vivo
Summary of the method: (§5)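 Fasted male rats dosed orally at 10 mg/kg, and male dogs at 3 mg/kg (n = 3). Tmax read from the oral profile. F calculated against the iv arm (rat 2 mg/kg, dog 0.5 mg/kg).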

[11] = target: T1, Orexin receptor type 2 (Homo sapiens) (UniProt O43614); assay: Antagonist activity against human OX2 receptor expressed in CHO cells assessed as reduction in [Ala6,12]orexin-A-induced intracellular Ca2+ mobilization incubated for 30 mins by Fluo-4 AM dye based fluorescence assay; type: functional, cell-based
T1 sequence (whole entry): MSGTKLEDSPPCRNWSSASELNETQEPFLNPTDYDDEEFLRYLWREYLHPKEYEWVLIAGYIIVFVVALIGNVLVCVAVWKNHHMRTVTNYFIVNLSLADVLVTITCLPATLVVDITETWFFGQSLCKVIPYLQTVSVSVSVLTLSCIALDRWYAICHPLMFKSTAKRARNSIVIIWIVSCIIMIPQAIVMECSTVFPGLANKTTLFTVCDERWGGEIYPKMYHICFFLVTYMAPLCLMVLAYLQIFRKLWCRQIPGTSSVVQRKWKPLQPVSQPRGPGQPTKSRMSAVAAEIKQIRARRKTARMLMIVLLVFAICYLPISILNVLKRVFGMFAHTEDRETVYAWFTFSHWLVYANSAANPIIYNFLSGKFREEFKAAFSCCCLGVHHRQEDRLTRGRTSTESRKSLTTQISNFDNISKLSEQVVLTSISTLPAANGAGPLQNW
Summary of the method: (§6)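 Cells seeded 2.4 × 10⁴/well, cultured 18 h. Loaded with Fluo-4 AM (0.5 µM final) in HBSS, 20 mM HEPES, 0.1% BSA, 2.5 mM probenecid, 0.2 mg/mL amaranth, pH 7.4, 37 °C 1 h. Washed, then antagonist for 30 min at room temperature. Peak minus basal fluorescence normalized to the [Ala6,12]orexin-A maximum. Kb = IC50/(1+[L]/EC50). At least three independent runs in duplicate.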

[12] = target: T2, Orexin/Hypocretin receptor type 1 (Homo sapiens) (UniProt O43613); assay: Antagonist activity against human OX1 receptor expressed in CHO cells assessed as reduction in [Ala6,12]orexin-A-induced intracellular Ca2+ mobilization incubated for 30 mins by Fluo-4 AM dye based fluorescence assay; type: functional, cell-based; summary of the method: as §6
T2 sequence (whole entry): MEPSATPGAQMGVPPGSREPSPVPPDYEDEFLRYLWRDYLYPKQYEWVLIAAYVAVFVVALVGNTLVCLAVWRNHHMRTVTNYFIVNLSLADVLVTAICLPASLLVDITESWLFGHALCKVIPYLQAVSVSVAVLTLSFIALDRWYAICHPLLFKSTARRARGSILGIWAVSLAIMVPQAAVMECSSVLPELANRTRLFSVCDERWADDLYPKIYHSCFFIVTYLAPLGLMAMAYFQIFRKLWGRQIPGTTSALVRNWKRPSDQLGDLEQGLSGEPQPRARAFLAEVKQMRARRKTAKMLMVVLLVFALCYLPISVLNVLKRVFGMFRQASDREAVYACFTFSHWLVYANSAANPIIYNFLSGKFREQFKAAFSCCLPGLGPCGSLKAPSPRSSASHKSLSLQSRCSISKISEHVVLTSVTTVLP

[13] = Volume of distribution in dog at 0.5 mg/kg, iv; type: ADME, organism-based, Canis lupus familiaris; design: dose 0.5 mg/kg, route intravenous; conditions: in vivo; summary of the method: as §4
[14] = Half life in dog at 0.5 mg/kg, iv; type: ADME, organism-based, Canis lupus familiaris; design: dose 0.5 mg/kg, route intravenous; conditions: in vivo; summary of the method: as §4
[15] = Half life in Sprague-Dawley rat at 2 mg/kg, iv; type: ADME, organism-based; design: dose 2 mg/kg, route intravenous; conditions: in vivo; summary of the method: as §2
[16] = Drug metabolism in rat liver microsomes at 5 uM after 15 mins; type: ADME; conditions: read-out: Drug metabolism; summary of the method: as §1
[17] = Oral bioavailability in dog at 3 mg/kg; type: ADME, organism-based, Canis lupus familiaris; conditions: in vivo; summary of the method: as §5
[18] = test system: Rattus norvegicus; assay: Toxicity in Wistar rat assessed as effect on rotarod performance at 10 mg/kg, ip administered 30 mins prior to the test by rotarod test; type: organism-based; design: dose 10 mg/kg, route intraperitoneal; conditions: in vivo, 0.5 h
[19] = Cmax in free moving Wistar rat with chronically implanted electrodes 3 mg/kg, ip after 0.33 hrs; type: ADME, organism-based; design: dose 3 mg/kg, route intraperitoneal; conditions: in vivo
[20] = test system: Rattus norvegicus; assay: Toxicity in Sprague-Dawley rat assessed as effect on rotarod performance at 3 to 30 mg/kg, ip administered 30 mins prior to the test by rotarod test; conditions: in vivo, 0.5 h
[21] = Ratio of drug level in CSF to plasma in Sprague-Dawley rat at 10 mg/kg, po
[22] = test system: Rattus norvegicus; assay: Sleep promoting effect in free moving Wistar rat with chronically implanted electrodes assessed as increase in duration of REM sleep at 10 and 30 mg/kg, ip after 2 hrs by polysomnogram recordings method; type: functional, organism-based; design: dose 30 mg/kg
Summary of the method: (§7)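 Male Wistar rats, 10 weeks old, implanted under pentobarbital with frontal and parietal EEG screw electrodes plus EMG. Recovered ≥7 days, then singly housed and acclimated, tethered and freely moving. Dosed ip between 18:50 and 19:00, before lights-off. EEG filtered 0.16–30 Hz, EMG 5.3–1000 Hz, scored in 8-s epochs. Sleep latency = first 15 consecutive sleep epochs. Analysed over 2 h; n = 8–10; Dunnett or Steel tests.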

[23] = test system: Rattus norvegicus; assay: Sleep promoting effect in free moving Wistar rat with chronically implanted electrodes assessed as increase in duration of NREM sleep at 10 and 30 mg/kg, ip by polysomnogram recordings method; type: functional, organism-based; design: dose 30 mg/kg; summary of the method: as §7
[24] = target: T3, Orexin receptor type 2 (Rattus norvegicus) (UniProt P56719); assay: Antagonist activity against rat OX2 receptor assessed as reduction in [Ala6,12]orexin-A-induced intracellular Ca2+ mobilization incubated for 30 mins by Fluo-4 AM dye based fluorescence assay; type: functional, cell-based
T3 sequence (whole entry): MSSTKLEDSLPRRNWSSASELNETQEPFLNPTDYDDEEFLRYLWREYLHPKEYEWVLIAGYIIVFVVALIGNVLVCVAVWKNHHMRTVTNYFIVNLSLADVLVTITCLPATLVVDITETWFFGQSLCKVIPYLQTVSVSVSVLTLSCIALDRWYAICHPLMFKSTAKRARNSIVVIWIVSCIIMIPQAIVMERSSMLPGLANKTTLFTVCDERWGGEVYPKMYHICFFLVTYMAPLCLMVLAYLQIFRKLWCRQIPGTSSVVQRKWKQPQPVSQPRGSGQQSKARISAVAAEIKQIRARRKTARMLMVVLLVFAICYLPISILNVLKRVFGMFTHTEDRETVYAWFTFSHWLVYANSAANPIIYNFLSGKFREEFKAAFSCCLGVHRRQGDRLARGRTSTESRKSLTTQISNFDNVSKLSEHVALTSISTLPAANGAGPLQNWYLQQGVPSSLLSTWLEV
Summary of the method: (§8)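 Cells seeded at 2.4 × 10⁴/well and cultured for 18 h. Compound added for 30 min at room temperature. Peak fluorescence minus basal was normalised to the maximal [Ala6,12]orexin-A response. Kb = IC50/(1+[L]/EC50). At least three independent runs in duplicate; mean ± SE.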

[25] = Solubility in pH 6.8 phosphate buffer; type: physicochemical
Summary of the method: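 Aqueous solubility measured in pH 6.8 phosphate buffer.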

[26] = Oral bioavailability in Sprague-Dawley rat at 10 mg/kg; type: ADME, organism-based; conditions: in vivo; summary of the method: as §5
[27] = Tmax in Sprague-Dawley rat at 10 mg/kg, po; type: ADME, organism-based; design: dose 10 mg/kg, route oral; conditions: in vivo; summary of the method: as §5
[28] = test system: Ribosyldihydronicotinamide dehydrogenase (NQO2) (Homo sapiens); assay: Binding affinity to MT3 receptor (unknown origin) at 10 uM
[29] = target: T4, Orexin/Hypocretin receptor type 1 (Rattus norvegicus) (UniProt P56718); assay: Antagonist activity against rat OX1 receptor assessed as reduction in [Ala6,12]orexin-A-induced intracellular Ca2+ mobilization incubated for 30 mins by Fluo-4 AM dye based fluorescence assay; type: functional, cell-based; summary of the method: as §8
T4 sequence (whole entry): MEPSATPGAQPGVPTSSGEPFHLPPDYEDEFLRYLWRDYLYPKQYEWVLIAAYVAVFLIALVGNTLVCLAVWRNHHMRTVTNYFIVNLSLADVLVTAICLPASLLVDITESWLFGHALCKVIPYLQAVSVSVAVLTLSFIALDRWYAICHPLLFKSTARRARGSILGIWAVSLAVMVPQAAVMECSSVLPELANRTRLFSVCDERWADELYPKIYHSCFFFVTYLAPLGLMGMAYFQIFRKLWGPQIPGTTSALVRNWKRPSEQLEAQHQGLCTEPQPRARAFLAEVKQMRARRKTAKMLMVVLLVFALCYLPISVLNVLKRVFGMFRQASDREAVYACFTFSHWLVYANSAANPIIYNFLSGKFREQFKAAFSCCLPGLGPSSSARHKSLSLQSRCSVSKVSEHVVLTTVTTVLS

[30] = test system: Rattus norvegicus; assay: Sleep promoting effect in free moving Wistar rat with chronically implanted electrodes assessed as reduction in latency until total sleep at 3 to 30 mg/kg, ip by polysomnogram recordings method; type: functional, organism-based; summary of the method: as §7
[31] = Ratio of drug level in brain to plasma in Sprague-Dawley rat at 10 mg/kg, po; conditions: read-out: BPR
[32] = Drug excretion in rat urine; type: ADME; conditions: read-out: Drug excretion
[33] = Drug excretion in rat bile; type: ADME, tissue-based; conditions: read-out: Drug excretion
[34] = test system: Rattus norvegicus; assay: Sleep promoting effect in ip dosed free moving Wistar rat with chronically implanted electrodes assessed as by polysomnogram recordings method; conditions: read-out: MED

SMILES: CCN(CCn1ccc(-c2ccc(F)cn2)n1)C(=O)c1cc(C)ccc1-c1ncccn1
- metabolised at 0.25 h, 5 µM [1]: 19.7%
- Tmax [2]: 40 min
- bioavailability [3]: 4.62%
- clearance [4]: 65.2 mL/min/kg
- metabolised at 0.25 h, 5 µM [5]: 10.1%
- Kp [6]: 0.03
- Kp [7]: 0.13
- Vd [8]: 1.79 L/kg
- clearance [9]: 13.1 mL/min/kg
- Tmax [10]: 30 min
- Kb [11]: 4.01 nM
- Kb [12]: 2.52 nM
- Vd [13]: 1.29 L/kg
- half-life [14]: 67.8 min
- half-life [15]: 19.1 min
- metabolised at 0.25 h, 5 µM [16]: 97.3%
- bioavailability [17]: 100%

SMILES: Cc1ccc(-c2nc3ccc(C)cn3c2CC(=O)N(C)C)cc1 [ZOLPIDEM]
- Activity [18]: Toxic

SMILES: CCN(CCn1ccc(-c2ccc(F)cn2)n1)C(=O)c1ccccc1-n1nccn1
- metabolised at 0.25 h, 5 µM [1]: 24.1%
- Cmax [19]: 728 nM
- Activity [20]: Non-toxic
- Kp [21]: 0.06
- Activity [22]: inactive
- clearance [4]: 66 mL/min/kg
- metabolised at 0.25 h, 5 µM [5]: 7.3%
- Activity [23]: Active
- Vd [8]: 1.71 L/kg
- Kb [24]: 6.06 nM
- solubility [25]: 30.2 µg/mL (≈ 74.5 µM)
- clearance [9]: 9.97 mL/min/kg
- Tmax [10]: 40 min
- bioavailability [26]: 14.9%
- Tmax [27]: 50 min
- Activity [28]: 66%
- Kb [29]: 5.08 nM
- Activity [30]: Dose-dependent effect
- Vd [13]: 0.745 L/kg
- Kp [31]: 0.17
- dose excreted [32]: 0.4%
- dose excreted [33]: 0.2%
- half-life [14]: 57.7 min
- half-life [15]: 17.9 min
- metabolised at 0.25 h, 5 µM [16]: 79.9%
- bioavailability [17]: 80.2%
- minimal effective dose [34]: 3 mg/kg
